The source of these data is PubChem BioAssay.

A short description of test [1]: Her2 expression decrease, cell viability multiplex – SKBR3 breast tumor cells, AlphaScreen, ATP viability, primary screen (AID 461;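 active means Her2 level under about 52% in both replicate screens, with viability over 70% of control, limit read from the data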;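 on Her2 level: lower value means less Her2 protein in the cells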;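 on viability: percent of carrier control wells set as 100% viability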). To be noted: SKBR3 Her2 protein level, 18-24 h, measured here: SKBR3 viability, ATP luminescence, at 10 µM. (In general: Alpha assays give light when donor and acceptor beads are brought close together.)
In test [2] the target is Receptor tyrosine-protein kinase erbB-2 (Homo sapiens) (UniProt P04626). The description is as above. To be noted: 18-24 h, at 10 µM, stronger effect = lower value.
Receptor tyrosine-protein kinase erbB-2 (Homo sapiens), sequence (P04626 whole entry, looked up): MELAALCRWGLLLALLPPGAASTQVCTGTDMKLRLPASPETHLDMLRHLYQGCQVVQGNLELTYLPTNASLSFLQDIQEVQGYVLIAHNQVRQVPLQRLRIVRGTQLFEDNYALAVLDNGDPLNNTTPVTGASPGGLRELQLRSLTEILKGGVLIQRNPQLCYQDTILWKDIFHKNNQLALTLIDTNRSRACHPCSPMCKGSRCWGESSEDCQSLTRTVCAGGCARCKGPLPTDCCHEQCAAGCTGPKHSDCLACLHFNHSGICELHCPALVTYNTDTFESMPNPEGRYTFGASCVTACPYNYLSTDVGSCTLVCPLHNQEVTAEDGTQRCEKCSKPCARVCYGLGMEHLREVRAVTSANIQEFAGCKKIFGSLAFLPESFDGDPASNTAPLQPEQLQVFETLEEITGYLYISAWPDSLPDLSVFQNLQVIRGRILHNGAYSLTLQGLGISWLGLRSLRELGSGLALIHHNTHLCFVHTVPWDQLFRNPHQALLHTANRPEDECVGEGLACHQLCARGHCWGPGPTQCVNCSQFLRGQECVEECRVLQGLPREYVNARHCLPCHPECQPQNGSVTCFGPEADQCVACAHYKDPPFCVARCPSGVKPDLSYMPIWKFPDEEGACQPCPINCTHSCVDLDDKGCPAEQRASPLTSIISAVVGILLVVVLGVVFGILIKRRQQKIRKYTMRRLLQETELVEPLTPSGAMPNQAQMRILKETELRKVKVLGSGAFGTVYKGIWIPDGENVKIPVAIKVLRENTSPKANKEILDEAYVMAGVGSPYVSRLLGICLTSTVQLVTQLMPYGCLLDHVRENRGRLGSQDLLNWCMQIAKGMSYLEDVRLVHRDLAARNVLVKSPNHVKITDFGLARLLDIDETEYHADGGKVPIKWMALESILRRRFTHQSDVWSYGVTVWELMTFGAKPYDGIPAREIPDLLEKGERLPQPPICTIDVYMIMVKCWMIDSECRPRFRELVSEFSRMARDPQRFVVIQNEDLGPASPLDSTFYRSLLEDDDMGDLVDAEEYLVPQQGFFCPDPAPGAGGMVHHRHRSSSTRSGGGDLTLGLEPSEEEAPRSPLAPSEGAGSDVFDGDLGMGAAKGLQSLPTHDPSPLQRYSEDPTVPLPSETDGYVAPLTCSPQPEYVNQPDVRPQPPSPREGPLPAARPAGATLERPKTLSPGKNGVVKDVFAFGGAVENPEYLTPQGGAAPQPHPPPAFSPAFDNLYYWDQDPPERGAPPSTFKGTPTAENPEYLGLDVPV
Test [3] can be described thus: reduced viability of SK-BR-3 breast cancer cells – cell-based, 24 h, human, pilot screen (AID 572;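 active means viability at or below 10% of carrier control in both of two separate runs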;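 further: compound exposure lasted between 18 and 24 h rather than exactly 24 h; 100% = carrier-treated control wells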). To be noted: SK-BR-3 viability, CellTiter-Glo luminescence, at 10 µM, stronger effect = lower value. On the technique in general: Cellular ATP, detected with luciferase, serves as a proxy for viable cell number.
Test [4] is described as follows: HUVEC growth inhibition – cell-based, human, primary screen (AID 575;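 active means viability at or below 30% in both replicate assays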;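 further: 100% = median of untreated cell wells with 0.1% DMSO on each plate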). To be noted: HUVEC proliferation, CellTiter-Glo luminescence, 72 h; at 10 µM; stronger effect = lower value. In short, it runs like this: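 Timing: 72 h treatment at 37 °C; material: HUVEC primary cells; technique: CellTiter-Glo luminescence measuring cellular ATP; controls: vehicle and MePR control wells; measure: percent of median DMSO-control luminescence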

A short description of test [5]: H69AR cell proliferation blockers – human, duplicate replicates, primary screen (AID 580).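 Further: 100% = mean luminescence of untreated wells and 0% = no signal.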 To be noted: H69AR lung tumor cells viability, ATP luminescence, 72 h; at 10 µM; stronger effect = lower value.
Test [6] is described as follows: MRP1 drug-resistance reversers in H69AR cells – cell-based, doxorubicin co-treatment, pilot screen (AID 601;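 active means viability loss from added drug above about 55%, and viability with drug at most 40%, in both replicates, limit read from the data, passing the limit was not always enough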). To be noted: CellTiter-Glo, 72 h, at 10 µM; for differential viability (reversal): stronger effect = higher value.
The nature of test [7]: yeast transport mutant growth inhibition pilot in 384-well plates, post-Golgi transport modulator project (AID 636; in the data active means inhibition above about 31%). As to conditions: absorbance 615 nm, about 18 h, stronger effect = higher value.
Test [8] is described as follows: growth suppression of yeast trafficking mutant, preliminary HTS, modulators of trafficking downstream of Golgi apparatus project, 1536-format plate, OD 615 nm (AID 637; in the data active means inhibition above about 30%). To be noted: yeast transport mutant growth, absorbance 615 nm, 18 h; stronger effect = higher value.
[9] abbreviates: H69AR cells + 2 uM doxorubicin, measured here: viability with 2 uM doxorubicin, stronger effect = lower value.
Where [10] appears, read: H69AR cells, compound alone cytotoxicity.

Structures are written as SMILES. Activity calls are given as the source filed them.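 How the source made its calls, unless noted: active means viability at or under a set limit in both replicates, limit being median viability minus 3 SD (cut at about 48% in these data, passing the limit was not always enough); inconclusive means at or under the limit in just one replicate; inactive means at or above the limit in both replicates.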

By viability is commonly meant a read-out of living cells in per cent, often relative to untreated cells. By inhibition is commonly meant the relative decrease from the control value, in per cent. For `O=S(=O)(NC1CCCC1)c1ccccc1Cl`, the viability in test [1] is 94.5%; in test [3] it was 94.5% (inactive); in test [4] it was 87.1% (inactive); in test [5] it was 101% (inactive); in test [6] (setting [9]) it was 98.4%; in test [6] (setting [10]), 101%. For the same compound, in test [2], the Her2 level is 97% (inactive). Besides, in test [6] (H69AR cells + 2 uM doxorubicin), the differential viability (reversal) is 2.58% (inactive). Besides, the figures for the inhibition in test [7] and in test [8] were 2.73% (inactive) and 6.39% (inactive), respectively.
For the compound `Cc1ccsc1C(C(=O)NC1CCCCC1)N(C(=O)Cc1cccs1)C1CC1` (stereo not given), the viability in test [1] was 97.5%; in test [3] it was 97.5% (inactive); in test [4], 89.2% (inactive); in test [5], 86.4% (inactive); in test [6] (setting [9]), 77.1%; in test [6] (setting [10]), 86.4%. For the same compound, in test [2], the Her2 level was 125% (inactive). The differential viability (reversal) in test [6] (H69AR cells + 2 uM doxorubicin) was 9.3% (inactive). Further, the figures for the inhibition in test [7] and in test [8] were -4.87% (inactive) and -4% (inactive), respectively.
For the compound `CN(C)S(=O)(=O)c1ccc2c(c1)C(CC(=O)O)OC2=O` (stereo not given), the viability in test [1] was 94%; in test [3], 94% (inactive); in test [4], 111% (inactive); in test [5], 96.1% (inactive); in test [6] (setting [9]), 96.9%; in test [6] (setting [10]), 96.1%. Also, the Her2 level in test [2] was 96.5% (inactive). For the same compound, in test [6] (H69AR cells + 2 uM doxorubicin), the differential viability (reversal) was -0.855% (inactive). Also, the inhibition in test [7] was -1.6% (inactive); in test [8], 17.1% (inactive).
In the case of `O=C(CSc1nnc(C2CC2)n1Cc1ccccc1)c1ccc(S(=O)(=O)N2CCOCC2)cc1`, the viability in test [1] was 120%; in test [3] it was 120% (inactive); in test [4], 95% (inactive); in test [5], 86.9% (inactive); in test [6] (setting [9]), 74.4%; in test [6] (setting [10]) it was 86.9%. The Her2 level in test [2] is 92% (inactive). Further, the differential viability (reversal) in test [6] (H69AR cells + 2 uM doxorubicin) is 12.5% (inactive). Besides, the inhibition in test [7] is -1.82% (inactive); in test [8], 6.72% (inactive).
For the compound `CSc1ccccc1NC(=O)c1c(Br)cnn1C`, the viability in test [1] is 89.5%; in test [3] it was 89.5% (inactive); in test [4], 79.2% (inactive); in test [5], 101% (inactive); in test [6] (setting [9]), 94.2%; in test [6] (setting [10]), 101%. In addition, the Her2 level in test [2] was 94.5% (inactive). Further, in test [6] (H69AR cells + 2 uM doxorubicin), the differential viability (reversal) is 6.58% (inactive). In addition, the results for the inhibition in test [7] and in test [8] were -2.6% (inactive) and -4.44% (inactive), respectively.
Take `O=C(C1CCCN(S(=O)(=O)c2ccc(Br)s2)C1)N1CCCCCC1` (stereo not given): the viability in test [1] was 83.5%; in test [3] it was 83.5% (inactive); in test [4] it was 98.4% (inactive); in test [5] it was 98.1% (inactive); in test [6] (setting [9]) it was 88.2%; in test [6] (setting [10]), 98.1%. Further, the Her2 level in test [2] is 95% (inactive). Moreover, the differential viability (reversal) in test [6] (H69AR cells + 2 uM doxorubicin) is 9.84% (inactive). Also, the inhibition in test [7] was -3.16% (inactive); in test [8], -3.5% (inactive).
With `CCOc1ccccc1NC(=O)N1C2CCCC1CC(NC(=O)C1CC1)C2` (stereo not given), the viability in test [1] was 102%; in test [3], 102% (inactive); in test [4] it was 107% (inactive); in test [5], 96.8% (inactive); in test [6] (setting [9]), 90%; in test [6] (setting [10]), 96.8%. Moreover, in test [2], the Her2 level is 95% (inactive). For the same compound, in test [6] (H69AR cells + 2 uM doxorubicin), the differential viability (reversal) is 6.77% (inactive). Besides, the inhibition is -6% (inactive) in test [7] and 2.58% (inactive) in test [8].
Regarding `COC(=O)c1ccccc1NC(=O)Cn1ccnc1`, the viability in test [1] was 110%; in test [3], 110% (inactive); in test [4], 80.8% (inactive); in test [5] it was 97.7% (inactive); in test [6] (setting [9]) it was 101%; in test [6] (setting [10]), 97.7%. In addition, the Her2 level in test [2] is 88.5% (inactive). Moreover, in test [6] (H69AR cells + 2 uM doxorubicin), the differential viability (reversal) is -3.07% (inactive). In addition, the inhibition in test [7] is -2.3% (inactive); in test [8], 1.11% (inactive).
As to `COc1ccc(N2CCC(CNS(=O)(=O)c3cccc(C(F)(F)F)c3)C2)cc1` (stereo not given), the viability was 98% in test [1]; 98% (inactive) in test [3]; 84.5% (inactive) in test [4]; 86.7% (inactive) in test [5]; 88.9% in test [6] (setting [9]); 86.7% in test [6] (setting [10]). Further, the Her2 level in test [2] is 95% (inactive). The differential viability (reversal) in test [6] (H69AR cells + 2 uM doxorubicin) is -2.23% (inactive). The results for the inhibition in test [7] and in test [8] were -2.63% (inactive) and 16.6% (inactive), respectively.
In the case of `COc1ccc(/C(O)=C2/C(=O)C(=O)N(CCCN(C)C)C2c2ccc(Cl)cc2)cc1OC` (stereo not given), the viability in test [1] is 101%; in test [3] it was 101% (inactive); in test [4], 103% (inactive); in test [5], 103% (inactive); in test [6] (setting [9]), 105%; in test [6] (setting [10]), 103%. For the same compound, in test [2], the Her2 level is 97.5% (inactive). Also, the differential viability (reversal) in test [6] (H69AR cells + 2 uM doxorubicin) was -1.86% (inactive). Moreover, the inhibition in test [7] was 0.4% (inactive); in test [8], -3.39% (inactive).
In the case of `Cc1cc(C)n(C(=O)CNC(=O)C2COc3ccccc3O2)n1` (stereo not given), the viability in test [1] was 122%; in test [3], 122% (inactive); in test [4], 87.2% (inactive); in test [5], 97.1% (inactive); in test [6] (setting [9]), 93.5%; in test [6] (setting [10]), 97.1%. Also, the Her2 level in test [2] was 97.5% (inactive). Besides, the differential viability (reversal) in test [6] (H69AR cells + 2 uM doxorubicin) is 3.57% (inactive). In addition, the results for the inhibition in test [7] and in test [8] were -4.74% (inactive) and -1.59% (inactive), respectively.
Turning to `Cc1ccc(-c2[nH]nc3c2C(c2ccc(OC(=O)N4CCOCC4)cc2)C(C#N)=C(N)O3)cc1` (stereo not given), the viability in test [1] is 89%; in test [3], 89% (inactive); in test [4] it was 106% (inactive); in test [5], 85.5% (inactive); in test [6] (setting [9]), 96%; in test [6] (setting [10]) it was 85.5%. Also, in test [2], the Her2 level was 93% (inactive). Moreover, the differential viability (reversal) in test [6] (H69AR cells + 2 uM doxorubicin) is -10.4% (inactive). Besides, the figures for the inhibition in test [7] and in test [8] were -5.26% (inactive) and -11.4% (inactive), respectively.
As for `S=c1[nH]nc(-c2cccc(Br)c2)o1`, the viability was 91% in test [1]; 91% (inactive) in test [3]; 88.2% (inactive) in test [4]; 96.1% (inactive) in test [5]; 92.6% in test [6] (setting [9]); 96.1% in test [6] (setting [10]). Besides, the Her2 level in test [2] is 130% (inactive). Moreover, the differential viability (reversal) in test [6] (H69AR cells + 2 uM doxorubicin) was 3.51% (inactive). Moreover, the inhibition in test [7] is -1.58% (inactive); in test [8], -8.83% (inactive).
Regarding `O=C(Nn1c(C2CC2)nc2ccccc2c1=O)c1ccco1`, the viability in test [1] is 109%; in test [3] it was 109% (inactive); in test [4] it was 93.9% (inactive); in test [5], 95.4% (inactive); in test [6] (setting [9]), 95.9%; in test [6] (setting [10]), 95.4%. The Her2 level in test [2] is 108% (inactive). The differential viability (reversal) in test [6] (H69AR cells + 2 uM doxorubicin) is -0.5% (inactive). In addition, the inhibition in test [7] was -3.77% (inactive); in test [8], -6.39% (inactive).
